Consider 20 molecules from PubChem BioAssay.

A number with no mark means an inactive call. Inconclusive results are not listed. Activity calls are given as the source filed them.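 The calls were made as follows, unless noted: active = RAM network inhibition above 8.4% in each of two replicates, 3 SD over the compound average; inconclusive = above 8.4% inhibition in only one replicate; inactive = 8.4% inhibition or less in each replicate.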

Test [1] is described as follows: OD615 S. cerevisiae growth inhibition, permissive medium, pilot counter-assay, permissive growth control for S. cerevisiae lifespan shortening project (AID 705;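 active = growth inhibition above 25% in both replicates, a cutoff set 3 SD above the mean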). As to conditions: OD615, 24 h, at 10 µM, stronger effect = higher value. Put shortly:
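Material: engineered DeaD yeast; compound dosing: one dose 10 µM, DMSO 0.25% final; measure: yeast growth inhibition indicated by reduced 24 h OD615; detection: OD615 turbidity read; incubation: cells pre-grown 4 h, then 24 h compound exposure, 30 °C humidified; medium: permissive synthetic complete medium with raffinose and galactose carbon sources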

The nature of test [2]: Restrictive medium S. cerevisiae growth inhibition, OD615, pilot screen of yeast lifespan reduction project, restrictive growth control (AID 706;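 active = growth inhibition above a set limit, 3 SD over mean compound inhibition, in both replicates, cut at about 43% in these data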;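 also: modified DeaD lifespan yeast strain shifted to restrictive glucose medium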). As to conditions: OD615, 48 h, at 10 µM, stronger effect = higher value. Put shortly: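 material = engineered S. cerevisiae DeaD strain | medium = glucose-based CSMM-D restrictive medium | times = 4 h pre-incubation, 48 h exposure at 30 °C | technique = OD615 absorbance reading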

A short description of test [3]: viability gain of MRP-1-high H69AR cells under doxorubicin, pilot screen, MRP-1 activator project, CellTiter-Glo, duplicate (AID 807;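 active = viability increase at or above a cutoff of the median across tested compounds plus 3 SD, cut at about 8.5% in these data, passing the limit was not always enough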;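 also: compound pretreatment 18-22 h then 72 h combined with doxorubicin; 0% = doxorubicin alone and 100% = vehicle without doxorubicin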). As to conditions: H69AR viability with doxorubicin, CellTiter-Glo luminescence; at 10 µM; stronger effect = higher value. Background: In ATP-based viability assays light output follows the ATP content of the culture.
Test [4] can be described thus: growth suppression of PTEN-deleted HCT116, pilot screen, cell-based, HCT116 clonal line, CellTiter-Glo (AID 824;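 active = viability at or below 27.92% in each of two runs, the all-compound median minus 4 SD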;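 also: 0% = 20 µM Hyamine control and 100% = vehicle cell control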). The note with it: 60 h, at 10 µM, stronger effect = lower value.
The nature of test [5]: inhibitors of the yeast RAM network, pilot screen, dse1pr::URA3 reporter, 5-FOA selection (AID 869;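 active = inhibition over a set limit, the all-compound mean plus 3 SD, in both replicate runs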;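 also: 0% = DMSO wells with no growth and 100% = 10 µM 1-NA-PP1 with full growth; RAM network block rescues cells from 5-FOA so hits raise OD615 growth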). As to conditions: S. cerevisiae dse1pr::URA3 5-FOA growth, OD615, 2 d; at 10 µM; stronger effect = higher value; strain carries analog-sensitive mutant Cbk1 kinase.
Test [6] is described as follows: RAM signaling pathway blockade in yeast – S. cerevisiae, Pdr1DBD-CYC8 efflux-inhibited sensitized strain, primary screen (AID 1298).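 Also: 0% = DMSO untreated cells without growth and 100% = 10 µM 1-NA-PP1 full growth; higher means more yeast growth rescued from 5-FOA killing.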 The note with it: S. cerevisiae cbk1-as DSE1-URA3 strain, 5-FOA growth OD615, 2 d; at 50 µM; stronger effect = higher value.

Take `C=CCn1c(C)cc(C(=O)COc2nncc3ccccc23)c1C`: the growth inhibition in test [1] is -10.3%; in test [2] it was -15%. In addition, the viability increase in test [3] is -2.37%. Further, the viability in test [4] was 74.2%. The inhibition in test [5] was 2.32%. Also, in test [6], the RAM network inhibition was 0.87%.
For `O=C(Nc1ccc(F)cc1)c1cc(S(=O)(=O)N2CCCCC2)cs1`, the growth inhibition is -4.36% in test [1] and 5.66% in test [2]. Also, the viability increase in test [3] was -2.46%. Moreover, in test [4], the viability was 61.1%. Moreover, in test [5], the inhibition was 2.75%. Further, the RAM network inhibition in test [6] was -0.1%.
Turning to `CC1=C(C(=O)N2CCOCC2)C(c2cc(C)cs2)NC(=O)N1` (stereo not given), the growth inhibition in test [1] is -9.44%; in test [2], 2.88%. For the same molecule, in test [3], the viability increase is -0.83%. In addition, the viability in test [4] is 101%. In addition, the inhibition in test [5] is 2.48%. Moreover, in test [6], the RAM network inhibition is 3.08%.
Consider `COc1cc2c(cc1NC(C)=O)CCCC2`, for which the growth inhibition in test [1] is -5.3%; in test [2], -0.3%. Moreover, the viability increase in test [3] was -4.13%. Besides, in test [4], the viability is 100%. Moreover, in test [5], the inhibition is 1.28%. Further, in test [6], the RAM network inhibition is 1.23%.
Regarding `CCc1cc(=O)oc2cc(OCC(=O)OC)c(Cl)cc12`, the growth inhibition is -4.85% in test [1] and 1.34% in test [2]. Besides, the viability increase in test [3] is -2.39%. The viability in test [4] is 101%. Further, the inhibition in test [5] is 0.695%. For the same molecule, the RAM network inhibition in test [6] is 4.51%.
For `CCOC(=O)COc1cccc2c(=O)n(CC(=O)NCc3ccc4c(c3)OCO4)ccc12`, the growth inhibition in test [1] was -18.3%; in test [2], -15.8%. For the same molecule, the viability increase in test [3] is -5.67%. The viability in test [4] was 27.3% (active). The inhibition in test [5] is 3.72%. Also, in test [6], the RAM network inhibition was 6.61%.
Turning to `CCOC(=O)C1CCN(S(=O)(=O)c2cc(Br)cc3c2N(C(=O)C2CC2)CC3)CC1`, the growth inhibition in test [1] is -12.9%; in test [2], -13.7%. Also, the viability increase in test [3] is -1.73%. For the same molecule, in test [4], the viability is 96.5%. Further, the inhibition in test [5] is 1.68%. Besides, the RAM network inhibition in test [6] is 1.38%.
As for `COc1ccc(OC)c(S(=O)(=O)N2CCCCC2C(=O)N2CCN(c3ccccn3)CC2)c1` (stereo not given), the figures for the growth inhibition in test [1] and in test [2] were 1.82% and -0.22%, respectively. The viability increase in test [3] was -4.71%. In addition, the viability in test [4] was 91.8%. Besides, the inhibition in test [5] was 1.77%. In addition, the RAM network inhibition in test [6] was 7.83%.
For `CCOC(=O)N1CCN(C(=O)CN(C2CCCCC2)S(=O)(=O)c2ccc(C)cc2)CC1`, the growth inhibition is -13.9% in test [1] and -3.6% in test [2]. Moreover, in test [3], the viability increase is -4.47%. For the same molecule, in test [4], the viability was 97.3%. Further, the inhibition in test [5] was 1.92%. In test [6], the RAM network inhibition is -1.07%.
As to `O=S(=O)(Cc1ccccc1)N1CCc2ccccc2C1`, the results for the growth inhibition in test [1] and in test [2] were 2.65% and -4.61%, respectively. For the same molecule, the viability increase in test [3] was -0.66%. Besides, the viability in test [4] was 95.8%. Further, the inhibition in test [5] was 3.92%. For the same molecule, in test [6], the RAM network inhibition was 6.16%.
As to `COCCNC(=O)NC1(C(F)(F)F)Oc2ccc(Cl)cc2O1` (stereo not given), the growth inhibition in test [1] is -0.985%; in test [2], -0.285%. Besides, in test [3], the viability increase is -4.63%. In addition, the viability in test [4] is 41.9%. Moreover, the inhibition in test [5] was 0.43%. Further, the RAM network inhibition in test [6] was 5.07%.
On to `CCOc1ccc(S(=O)(=O)N(C)c2ccc(OCC(=O)Nc3ccc4[nH]c(=O)[nH]c4c3)cc2)cc1`, for which the growth inhibition in test [1] is -7.61%; in test [2], -11.1%. Moreover, in test [3], the viability increase was -4.94%. The viability in test [4] was 94.1%. The inhibition in test [5] is 0.8%. For the same molecule, in test [6], the RAM network inhibition is 7.12%.
In the case of `CCn1cc(C(=O)NCCCOC)c2cc(OC)c(OC)cc2c1=O`, the growth inhibition in test [1] is -10.7%; in test [2], 0.745%. Besides, the viability increase in test [3] was -2.42%. The viability in test [4] was 104%. The inhibition in test [5] is 2.5%. Further, in test [6], the RAM network inhibition was 3.59%.
As to `COc1ccc(C2C(C(=O)N3CCN(c4ccccc4F)CC3)c3ccccc3C(=O)N2C)cc1` (stereo not given), the growth inhibition was -12.2% in test [1] and -6.36% in test [2]. The viability increase in test [3] is -5.64%. The viability in test [4] is 74.3%. In addition, in test [5], the inhibition is 1.3%. Further, the RAM network inhibition in test [6] is 4.16%.
Turning to `Cc1c(C(=O)NCC2CCCO2)oc2ccc(S(=O)(=O)N3CCCC3)cc12` (stereo not given), the growth inhibition was -6.79% in test [1] and -3.9% in test [2]. Moreover, the viability increase in test [3] was -2.38%. The viability in test [4] is 91.6%. For the same molecule, in test [5], the inhibition is 2%. For the same molecule, the RAM network inhibition in test [6] is 1.44%.
Regarding `CCOc1ccccc1NC(=O)CSc1ccccc1`, the growth inhibition in test [1] was -17.2%; in test [2], -2.58%. Further, the viability increase in test [3] is -2.94%. Also, in test [4], the viability was 85.8%. The inhibition in test [5] is 0.255%. Moreover, in test [6], the RAM network inhibition is 2.06%.
`O=C1c2ccccc2C(=O)N1CSc1nnnn1-c1ccccc1`: the growth inhibition in test [1] was -1.45%; in test [2], 31.4%. For the same molecule, the viability increase in test [3] is -2.14%. Moreover, the viability in test [4] was 104%. For the same molecule, in test [5], the inhibition is 2.01%. Further, the RAM network inhibition in test [6] is 6.61%.
For `COc1cc(C(=O)N2CCN(c3cccc(C)c3C)CC2)cc(OC)c1OC`, the values for the growth inhibition in test [1] and in test [2] were 0.72% and 9.77%, respectively. Further, the viability increase in test [3] was -5.32%. Further, the viability in test [4] was 20.1% (active). In test [5], the inhibition was -0.125%. Moreover, the RAM network inhibition in test [6] is 10.1%.
Take `COc1cc(NC(=O)COc2ccc(-n3cnnn3)cc2)c(OC)cc1Cl`: the growth inhibition in test [1] is -3.27%; in test [2] it was -5.83%. Also, the viability increase in test [3] is -5.31%. Further, the viability in test [4] was 46.9%. The inhibition in test [5] is 2.55%. Also, the RAM network inhibition in test [6] is 2.93%.
For `Cc1ccc(NC(=O)CC2SC3=NCCN3C2=O)cc1` (stereo not given), the growth inhibition in test [1] was 3.71%; in test [2], 10.6%. Moreover, the viability increase in test [3] is 3.08%. Moreover, in test [4], the viability was 96.1%. The inhibition in test [5] is 1.66%. In addition, the RAM network inhibition in test [6] is 1.49%.

As a reminder, the viability is a read-out of living cells in per cent, often relative to untreated cells. Usually inhibition stands for the relative decrease from the control value, in per cent.
